Source: ChEMBL document CHEMBL1154716, “Synthesis of some new S-triazine based chalcones and their derivatives as potent antimicrobial agents” (2010)
Converted amounts (≈) assume the structure as drawn. The source made the active and inactive calls. The rule behind the calls is not given here.

Legend:
Salmonella typhimurium [1] = assay: Antimicrobial activity against Salmonella Typhimurium at 1 umol/disk after 24 hrs by disk diffusion assay; assay type: functional, organism-based; conditions: Salmonella enterica subsp. enterica serovar Typhimurium
Method in brief: (§1)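 Disc diffusion on 4 mm filter discs. Bacteria are grown overnight in LB at 28 C, then adjusted in saline to 1.0 × 10^5 cfu/ml. The suspension is mixed into top agar over peptone agar plates. Plates are incubated 24 h at 28 C, and growth-inhibition zone diameter is measured. Streptomycin and ampicillin controls are applied from a 1 mg/ml stock. Tests are done in duplicate.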

Listeria monocytogenes [2] = assay: Antimicrobial activity against Listeria monocytogenes at 10 ug/disk after 24 hrs by disk diffusion assay; assay type: functional; method in brief: as §1
Listeria monocytogenes [3] = assay: Antimicrobial activity against Listeria monocytogenes at 1 umol/disk after 24 hrs by disk diffusion assay; assay type: functional; method in brief: as §1
Enterobacter cloacae [4] = assay: Antimicrobial activity against Enterobacter cloacae at 1 umol/spot after 18 hrs by TLC-bioautographic method; assay type: functional
Method in brief: (§2)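 TLC bioautography. Samples are spotted on silica gel TLC plates, then sprayed with bacteria (1.0 × 10^5 cfu/ml) in tryptic soy broth. Plates are incubated 18 h at 37 C and sprayed with 3% aqueous p-iodonitrotetrazolium violet. After a further 3 h, growth is stopped with 70% EtOH. White zones on a pink background are scored as inhibition-zone diameter with standard errors.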

Staphylococcus aureus [5] = assay: Antimicrobial activity against Staphylococcus aureus at 1 umol/spot after 18 hrs by TLC-bioautographic method; assay type: functional; method in brief: as §2
Escherichia coli [6] = assay: Antimicrobial activity against Escherichia coli at 1 umol/spot after 18 hrs by TLC-bioautographic method; assay type: functional; method in brief: as §2
Staphylococcus aureus [7] = assay: Antimicrobial activity against Staphylococcus aureus at 10 ug/disk after 24 hrs by disk diffusion assay; assay type: functional; method in brief: as §1
Micrococcus flavus [8] = assay: Antimicrobial activity against Micrococcus flavus at 10 ug/disk after 24 hrs by disk diffusion assay; assay type: functional; method in brief: as §1
Bacillus cereus [9] = assay: Antimicrobial activity against Bacillus cereus after 24 hrs by microdilution technique; assay type: functional
Method in brief: (§3)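 Broth microdilution in LB medium. Inoculum is 1.0 × 10^4 cfu per well, from a saline-adjusted suspension of 1.0 × 10^5 cfu/ml. Compounds are dissolved in DMSO. Incubated 24 h at 28 C. MIC is the lowest concentration with no visible growth under a binocular microscope. MBC is read by subculture into fresh broth for 72 h, with no growth taken as 99.5% kill. OD is read at 655 nm.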

Escherichia coli [10] = assay: Antimicrobial activity against Escherichia coli after 24 hrs by microdilution technique; assay type: functional; method in brief: as §3
Bacillus cereus [11] = assay: Antimicrobial activity against Bacillus cereus at 10 ug/disk after 24 hrs by disk diffusion assay; assay type: functional; method in brief: as §1
Enterobacter cloacae [12] = assay: Antimicrobial activity against Enterobacter cloacae after 24 hrs by microdilution technique; assay type: functional; method in brief: as §3
Listeria monocytogenes [13] = assay: Antimicrobial activity against Listeria monocytogenes after 24 hrs by microdilution technique; assay type: functional; method in brief: as §3
Pseudomonas aeruginosa [14] = assay: Antimicrobial activity against Pseudomonas aeruginosa at 10 ug/disk after 24 hrs by disk diffusion assay; assay type: functional; method in brief: as §1
Salmonella typhimurium [15] = assay: Antimicrobial activity against Salmonella Typhimurium at 10 ug/disk after 24 hrs by disk diffusion assay; assay type: functional, organism-based; conditions: Salmonella enterica subsp. enterica serovar Typhimurium; method in brief: as §1
Pseudomonas aeruginosa [16] = assay: Antimicrobial activity against Pseudomonas aeruginosa after 24 hrs by microdilution technique; assay type: functional; method in brief: as §3
Pseudomonas aeruginosa [17] = assay: Antimicrobial activity against Pseudomonas aeruginosa at 1 umol/spot after 18 hrs by TLC-bioautographic method; assay type: functional; method in brief: as §2
Enterobacter cloacae [18] = assay: Antimicrobial activity against Enterobacter cloacae at 1 umol/disk after 24 hrs by disk diffusion assay; assay type: functional; method in brief: as §1
Bacillus cereus [19] = assay: Antimicrobial activity against Bacillus cereus at 1 umol/spot after 18 hrs by TLC-bioautographic method; assay type: functional; method in brief: as §2
Staphylococcus aureus [20] = assay: Antimicrobial activity against Staphylococcus aureus at 1 umol/disk after 24 hrs by disk diffusion assay; assay type: functional; method in brief: as §1
Escherichia coli [21] = assay: Antimicrobial activity against Escherichia coli at 10 ug/disk after 24 hrs by disk diffusion assay; assay type: functional; method in brief: as §1
Micrococcus flavus [22] = assay: Antimicrobial activity against Micrococcus flavus after 24 hrs by microdilution technique; assay type: functional; method in brief: as §3
Listeria monocytogenes [23] = assay: Antimicrobial activity against Listeria monocytogenes at 1 umol/spot after 18 hrs by TLC-bioautographic method; assay type: functional; method in brief: as §2
Micrococcus flavus [24] = assay: Antimicrobial activity against Micrococcus flavus at 1 umol/spot after 18 hrs by TLC-bioautographic method; assay type: functional; method in brief: as §2
Enterobacter cloacae [25] = assay: Antimicrobial activity against Enterobacter cloacae at 10 ug/disk after 24 hrs by disk diffusion assay; assay type: functional; method in brief: as §1
Salmonella typhimurium [26] = assay: Antimicrobial activity against Salmonella Typhimurium after 24 hrs by microdilution technique; assay type: functional, Salmonella enterica subsp. enterica serovar Typhimurium; conditions: Salmonella enterica; method in brief: as §3
Bacillus cereus [27] = assay: Antimicrobial activity against Bacillus cereus at 1 umol/disk after 24 hrs by disk diffusion assay; assay type: functional; method in brief: as §1
Salmonella typhimurium [28] = assay: Antimicrobial activity against Salmonella Typhimurium at 1 umol/spot after 18 hrs by TLC-bioautographic method; assay type: functional; conditions: Salmonella enterica subsp. enterica serovar Typhimurium; method in brief: as §2
Micrococcus flavus [29] = assay: Antimicrobial activity against Micrococcus flavus at 1 umol/disk after 24 hrs by disk diffusion assay; assay type: functional; method in brief: as §1
Escherichia coli [30] = assay: Antimicrobial activity against Escherichia coli at 1 umol/disk after 24 hrs by disk diffusion assay; assay type: functional; method in brief: as §1
Staphylococcus aureus [31] = assay: Antimicrobial activity against Staphylococcus aureus after 24 hrs by microdilution technique; assay type: functional; method in brief: as §3
Pseudomonas aeruginosa [32] = assay: Antimicrobial activity against Pseudomonas aeruginosa at 1 umol/disk after 24 hrs by disk diffusion assay; assay type: functional; method in brief: as §1

Structure (SMILES) | inhibition zone (IZ) (Salmonella typhimurium [1]) | inhibition zone (IZ) (Listeria monocytogenes [2]) | inhibition zone (IZ) (Listeria monocytogenes [3]) | inhibition zone (IZ) (Enterobacter cloacae [4]) | inhibition zone (IZ) (Staphylococcus aureus [5]) | inhibition zone (IZ) (Escherichia coli [6]) | MBC (Bacillus cereus [9]) [µM] | MIC (Bacillus cereus [9]) [µM] | MBC (Escherichia coli [10]) [µM] | MIC (Escherichia coli [10]) [µM] | MBC (Enterobacter cloacae [12]) [µM] | MIC (Enterobacter cloacae [12]) [µM] | MBC (Listeria monocytogenes [13]) [µM] | MIC (Listeria monocytogenes [13]) [µM] | inhibition zone (IZ) (Salmonella typhimurium [15]) | MBC (Pseudomonas aeruginosa [16]) [µM] | MIC (Pseudomonas aeruginosa [16]) [µM] | inhibition zone (IZ) (Pseudomonas aeruginosa [17]) | inhibition zone (IZ) (Bacillus cereus [19]) | MBC (Micrococcus flavus [22]) [µM] | further results
COc1ccccc1/C=C/C(=O)c1ccc(Nc2nc(Nc3ccccc3)nc(Nc3ccccc3)n2)cc1 | inactive | inactive | inactive | 0.08 millimeter | 0.07 millimeter | inactive | 268 (≈ 138 µg/mL) | 134 (≈ 69 µg/mL) | 268 (≈ 138 µg/mL) | 134 (≈ 69 µg/mL) | 536 (≈ 276 µg/mL) | 268 (≈ 138 µg/mL) | 536 (≈ 276 µg/mL) | 268 (≈ 138 µg/mL) | inactive | 536 (≈ 276 µg/mL) | 268 (≈ 138 µg/mL) | inactive | 0.06 millimeter | 536 (≈ 276 µg/mL) | inhibition zone (IZ) (Staphylococcus aureus [7]): inactive; inhibition zone (IZ) (Micrococcus flavus [8]): inactive; inhibition zone (IZ) (Bacillus cereus [11]): inactive; zone of inhibition at 10 µg/disc (Pseudomonas aeruginosa [14]; read-out: IZ): 6 mm; inhibition zone (IZ) (Enterobacter cloacae [18]): inactive; inhibition zone (IZ) (Staphylococcus aureus [20]): inactive; inhibition zone (IZ) (Escherichia coli [21]): inactive; MIC (Micrococcus flavus [22]): 268 µM (≈ 138 µg/mL); inhibition zone (IZ) (Listeria monocytogenes [23]): 0.08 millimeter; inhibition zone (IZ) (Micrococcus flavus [24]): inactive; inhibition zone (IZ) (Enterobacter cloacae [25]): inactive; MBC (Salmonella typhimurium [26]): 536 µM (≈ 276 µg/mL); MIC (Salmonella typhimurium [26]): 268 µM (≈ 138 µg/mL); inhibition zone (IZ) (Bacillus cereus [27]): inactive; inhibition zone (IZ) (Salmonella typhimurium [28]): inactive; inhibition zone (IZ) (Micrococcus flavus [29]): inactive; inhibition zone (IZ) (Escherichia coli [30]): inactive; MBC (Staphylococcus aureus [31]): 268 µM (≈ 138 µg/mL); MIC (Staphylococcus aureus [31]): 134 µM (≈ 69 µg/mL)
CC1(C)S[C@@H]2[C@H](NC(=O)[C@H](N)c3ccccc3)C(=O)N2[C@H]1C(=O)O [AMPICILLIN] | inactive | inactive | inactive | inactive | inactive | inactive | 372 (≈ 130 µg/mL) | 248 (≈ 86.7 µg/mL) | 492 (≈ 172 µg/mL) | 372 (≈ 130 µg/mL) | 492 (≈ 172 µg/mL) | 372 (≈ 130 µg/mL) | 744 (≈ 260 µg/mL) | 372 (≈ 130 µg/mL) | inactive | 1240 (≈ 433 µg/mL) | 744 (≈ 260 µg/mL) | inactive | inactive | 372 (≈ 130 µg/mL) | zone of inhibition at 10 µg/disc (Staphylococcus aureus [7]; read-out: IZ): 8 mm; zone of inhibition at 10 µg/disc (Micrococcus flavus [8]; read-out: IZ): 8 mm; zone of inhibition at 10 µg/disc (Bacillus cereus [11]; read-out: IZ): 10 mm; inhibition zone (IZ) (Pseudomonas aeruginosa [32]): inactive; inhibition zone (IZ) (Pseudomonas aeruginosa [14]): inactive; zone of inhibition at 10 µg/disc (Escherichia coli [21]; read-out: IZ): 6 mm; MIC (Micrococcus flavus [22]): 248 µM (≈ 86.7 µg/mL); inhibition zone (IZ) (Listeria monocytogenes [23]): inactive; inhibition zone (IZ) (Micrococcus flavus [24]): inactive; zone of inhibition at 10 µg/disc (Enterobacter cloacae [25]; read-out: IZ): 6 mm; MBC (Salmonella typhimurium [26]): 492 µM (≈ 172 µg/mL); MIC (Salmonella typhimurium [26]): 248 µM (≈ 86.7 µg/mL); inhibition zone (IZ) (Salmonella typhimurium [28]): inactive; inhibition zone (IZ) (Micrococcus flavus [29]): 0.03 millimeter; inhibition zone (IZ) (Escherichia coli [30]): 0.02 millimeter; MBC (Staphylococcus aureus [31]): 372 µM (≈ 130 µg/mL); MIC (Staphylococcus aureus [31]): 248 µM (≈ 86.7 µg/mL)
